Calls of active or inactive are those of the source. No cut-off for these calls is given here.
Legend:
Canis familiaris [1] = assay: Increase in blood pressure in dog at 0.5 mg/kg, iv by cardiotachometer; format: functional, Canis lupus familiaris
Method in brief: (§1)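 Anaesthetised dog (barbital 200 mg/kg). Compounds given intravenously, highest dose tested 1.0 mg/kg. Blood pressure recorded from the right femoral artery and heart rate by cardiometer. Resting heart rate, blood pressure and positive chronotropic responses were assessed after dosing. Doses calculated as free base.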

[2] = Toxicity in pigeon assessed as pecking; details: columbidae
Method in brief: (§2)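 Pigeons. Compounds given intramuscularly at up to 4 mg/kg to test induction of pecking. Antagonism of pecking induced by apomorphine (1.62 μM/kg) was also tested, and ED50 values were estimated.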

Canis familiaris [3] = assay: Increase in resting heart rate in dog at 0.5 mg/kg, iv by cardiotachometer; format: functional, organism-based; design: dose 0.5 mg/kg; details: Canis lupus familiaris; method in brief: as §1
Felis catus [4] = species on record: Felis catus; assay: Inhibition of field stimulation-induced positive chronotrophic response in cat atria; format: functional; details: Cardiac atrium
Canis lupus familiaris = species on record: Canis lupus familiaris; assay: Inhibition of electric stimulated dog right cardioaccelerator nerve; format: functional
Method in brief: (§3)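 Dog cardioaccelerator nerve preparation under barbital (200 mg/kg) anaesthesia. Compounds given intravenously up to 1.0 mg/kg. Positive chronotropic responses read by cardiometer, with blood pressure taken from the right femoral artery.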

Canis familiaris [5] = assay: Inhibition of apomorphine-induced emesis in dog at 2 mg/kg, sc; format: functional, organism-based; design: dose 2 mg/kg; details: Canis lupus familiaris
Method in brief: (§4)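 Unanaesthetised dogs. For emesis, compound given sc and dogs watched 45 min for an emetic response. For antagonism, compound given sc and apomorphine 100 μg/kg 15 min later.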

Rattus norvegicus [6] = species on record: Rattus norvegicus; assay: Toxicity in Sprague-Dawley rat assessed as locomotor hyperactivity treated bilateral injection into nucleus accumbens at 50 ug; format: organism-based; details: in vivo, other
Method in brief: (§5)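 Male Sprague-Dawley rats (250 ± 25 g) with stereotaxic guide cannulae aimed at the nucleus accumbens. Tested 10–14 days after surgery with a bilateral 1 μL infusion over 60 s; each rat used once and placement checked histologically. Locomotion counted by photocell cage. Stereotypy scored, where 3–4 = biting, gnawing or licking. Pretreatments given ip: α-methyl-p-tyrosine 250 mg/kg 6 h before, or haloperidol 0.1, propranolol 5 or aceperone 2.5 mg/kg 30 min before.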

Felis catus [7] = species on record: Felis catus; assay: Inhibition of field stimulation-induced positive ionotrophic response in cat atria; format: functional; details: Cardiac atrium
Rattus norvegicus [8] = species on record: Rattus norvegicus; assay: Toxicity in Sprague-Dawley rat assessed as licking up to 50 ug injection into nucleus accumbens; format: organism-based; details: in vivo, other; method in brief: as §5
Rattus norvegicus [9] = species on record: Rattus norvegicus; assay: Toxicity in Sprague-Dawley rat assessed as gnawing up to 50 ug injection into nucleus accumbens; format: organism-based; details: in vivo, other; method in brief: as §5
Rattus norvegicus [10] = species on record: Rattus norvegicus; assay: Toxicity in Sprague-Dawley rat assessed as biting up to 50 ug injection into nucleus accumbens; format: organism-based; details: in vivo, other; method in brief: as §5
Rattus norvegicus [11] = assay: Induction of rotation in rat with unilateral denervation of caudate nucleus at 4 mg/kg, sc; format: functional, organism-based; design: dose 4 mg/kg
Method in brief: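 Rats given a unilateral 6-hydroxydopamine injection into the substantia nigra. Compounds dosed subcutaneously and the rotations they induced were counted. Apomorphine served as the reference.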

Canis familiaris [12] = assay: Toxicity in dog assessed as emesis at 2 mg/kg, sc; format: organism-based, Canis lupus familiaris; design: dose 2 mg/kg, route subcutaneous; details: in vivo; method in brief: as §4
Columbidae = assay: Inhibition of apomorphine-induced pecking in pigeon; format: functional; method in brief: as §2
Canis familiaris [13] = assay: Increase in ionotrophic response in dog following field stimulation at 1 mg/kg, iv by cardiotachometer; format: functional, organism-based; design: dose 1 mg/kg; details: Canis lupus familiaris; method in brief: as §3
Canis familiaris [14] = assay: Increase in heart rate in dog at 1 mg/kg, iv by cardiotachometer; format: functional, organism-based; design: dose 1 mg/kg; details: Canis lupus familiaris; method in brief: as §1
Canis familiaris [15] = assay: Increase in ionotrophic response in iv dosed dog following field stimulation assessed as minimum effective dose by cardiotachometer; format: functional, Canis lupus familiaris; design: unit not given here; method in brief: as §3
Mus musculus [16] = assay: Toxicity in albino B.K.W mouse assessed as stereotyped behaviour at 20 to 80 mg/kg, sc; format: organism-based; design: dose 20-80 mg/kg, route subcutaneous; details: in vivo
Method in brief: (§6)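 Mice dosed subcutaneously at 20, 40 and 80 mg/kg in 1 mL/kg, doses as free base. Climbing scored as all four paws on the wire, giving a climbing index (% time over 30 min after the first climb) and the maximum time of a single climb. Circling was tested in mice with a unilateral caudate-putamen electrolesion, pre-selected for circling of 7 or more revolutions/2 min in response to apomorphine. Stereotypy was also recorded.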

Mus musculus [17] = assay: Toxicity in albino B.K.W mouse assessed as circling behaviour at 20 to 80 mg/kg, sc; format: organism-based; design: dose 20-80 mg/kg, route subcutaneous; details: in vivo; method in brief: as §6
Canis familiaris [18] = assay: Increase in heart rate in dog assessed as beats at 30 ug/kg, iv by cardiotachometer; format: functional, Canis lupus familiaris; method in brief: as §1
Canis familiaris [19] = assay: Increase in blood pressure in dog at 30 ug/kg, iv by cardiotachometer; format: functional, Canis lupus familiaris; method in brief: as §1
Mus musculus [20] = assay: Toxicity in albino B.K.W mouse assessed as climbing behaviour at 20 to 80 mg/kg, sc; format: organism-based; design: dose 20-80 mg/kg, route subcutaneous; details: in vivo; method in brief: as §6
Canis familiaris [21] = assay: Increase in heart rate in dog assessed as beats at 50 ug/kg, iv by cardiotachometer; format: functional, Canis lupus familiaris; method in brief: as §1
Canis familiaris [22] = assay: Increase in blood pressure in dog at 50 ug/kg, iv by cardiotachometer; format: functional, Canis lupus familiaris; method in brief: as §1
Canis familiaris [23] = assay: Increase in resting heart rate in dog at […], iv by cardiotachometer; format: functional, organism-based; details: Canis lupus familiaris; method in brief: as §1

| SMILES | Activity (Canis familiaris [1]) | Activity [2] | Activity (Canis familiaris [3]) | inhibition (Felis catus [4]) | inhibition (Canis lupus familiaris) | Activity (Canis familiaris [5]) | Activity (Rattus norvegicus [6]) | inhibition (Felis catus [7]) | Activity (Rattus norvegicus [8]) | Activity (Rattus norvegicus [9]) | Activity (Rattus norvegicus [10]) | Activity (Rattus norvegicus [11]) | Activity (Canis familiaris [12]) | inhibition (Columbidae) | Activity (Canis familiaris [13]) | Activity (Canis familiaris [14]) | MED (Canis familiaris [15]) | Activity (Mus musculus [16]) | Activity (Mus musculus [17]) | Activity (Mus musculus [20]) | further results |
| --- | --- | --- | --- | --- | --- | --- | --- | --- | --- | --- | --- | --- | --- | --- | --- | --- | --- | --- | --- | --- | --- |
| COc1ccc(CC(C)N)cc1OC.Cl (racemic) | <=10 mmHg | Non-toxic | inactive | inactive | inactive | inactive | Non-toxic | inactive | Non-toxic | Non-toxic | Non-toxic | inactive | Non-toxic |  |  |  |  |  |  |  |  |
| CNC(C)Cc1ccc(OC)c(OC)c1.Cl (racemic) | <=10 mmHg | Non-toxic | inactive | inactive | inactive | inactive |  | inactive |  |  |  | inactive | Non-toxic |  |  |  |  |  |  |  |  |
| COc1ccc(CC(C)N(C)C)cc1OC.Cl (racemic) | <=10 mmHg | Non-toxic | inactive | inactive | inactive | inactive |  | inactive |  |  |  | inactive | Non-toxic | Active |  |  |  |  |  |  |  |
| CCN(CC)C(C)Cc1ccc(OC)c(OC)c1.Cl (racemic) | <=10 mmHg | Non-toxic | inactive | inactive | inactive | inactive |  | inactive |  |  |  | inactive | Non-toxic | Active | Active | Active | 20 |  |  |  |  |
| CCCN(CCC)C(C)Cc1ccc(OC)c(OC)c1.Cl (racemic) | <=10 mmHg | Non-toxic | inactive | inactive | inactive | inactive |  | inactive |  |  |  |  | Non-toxic | Active |  |  |  |  |  |  |  |
| CCCCN(CCCC)C(C)Cc1ccc(OC)c(OC)c1.Cl (racemic) | <=10 mmHg | Non-toxic | inactive | inactive | inactive | inactive |  | inactive |  |  |  |  | Non-toxic |  |  |  |  |  |  |  |  |
| CCCNC(C)Cc1ccc(OC)c(OC)c1.Cl (racemic) | <=10 mmHg | Non-toxic | inactive | inactive | inactive | inactive | Non-toxic | inactive | Non-toxic | Non-toxic | Non-toxic | inactive | Non-toxic |  | Active | Active | 20 |  |  |  |  |
| CCCCNC(C)Cc1ccc(OC)c(OC)c1.Cl (racemic) | <=10 mmHg | Non-toxic | inactive | inactive | inactive | inactive |  | inactive |  |  |  |  | Non-toxic |  | Active | Active | 20 |  |  |  |  |
| CCNC(C)Cc1ccc(OC)c(OC)c1.Cl (racemic) | <=10 mmHg | Non-toxic | inactive | inactive | inactive | inactive |  | inactive |  |  |  |  | Non-toxic |  |  |  |  |  |  |  |  |
| COc1ccc(CC(C)NC(C)C)cc1OC.Cl (racemic) | <=10 mmHg | Non-toxic | inactive | inactive | inactive | inactive |  | inactive |  |  |  | inactive | Non-toxic |  |  |  |  |  |  |  |  |
| COc1ccc(CC(C)N(C)C(C)C)cc1OC.Cl (racemic) | <=10 mmHg | Non-toxic | inactive | inactive | inactive | inactive |  | inactive |  |  |  |  | Non-toxic | Active | Active | Active | 20 |  |  |  |  |
| Br.CC(C)NC(C)Cc1ccc(O)c(O)c1 (racemic) |  | Non-toxic |  | inactive | inactive | inactive | Non-toxic | inactive | Non-toxic | Non-toxic | Non-toxic |  | Non-toxic |  |  |  |  | Non-toxic | Non-toxic | Non-toxic | Activity (Canis familiaris [18]): 23 bpm; Activity (Canis familiaris [19]): 40% |
| Br.CC(C)N(C)C(C)Cc1ccc(O)c(O)c1 (racemic) | <=10 mmHg | Non-toxic | inactive | inactive | inactive | inactive | Non-toxic | inactive | Non-toxic | Non-toxic | Non-toxic |  | Non-toxic | Active | Active | Active | 20 | Non-toxic | Non-toxic | Non-toxic |  |
| Br.CCCCNC(C)Cc1ccc(O)c(O)c1 (racemic) | <=10 mmHg | Non-toxic | inactive | inactive | inactive | inactive | Non-toxic | inactive | Non-toxic | Non-toxic | Non-toxic |  | Non-toxic |  |  |  |  | Non-toxic | Non-toxic | Non-toxic |  |
| Br.CCCCN(CCCC)C(C)Cc1ccc(O)c(O)c1 (racemic) |  | Non-toxic |  | inactive | inactive | inactive | Non-toxic | inactive | Non-toxic | Non-toxic | Non-toxic |  | Non-toxic |  |  |  |  | Non-toxic | Non-toxic | Non-toxic |  |
| Br.CC(Cc1ccc(O)c(O)c1)N(C)C (racemic) |  | Non-toxic |  | inactive | inactive | inactive | Non-toxic | inactive | Non-toxic | Non-toxic | Non-toxic |  | Non-toxic |  |  |  |  | Non-toxic | Non-toxic | Non-toxic | Activity (Canis familiaris [21]): 50 bpm; Activity (Canis familiaris [22]): 80%; Activity (Canis familiaris [23]): Active |
